Legend:
Cricetinae gen. sp. [1] = experiment: Effect of compound on lactic dehydrogenase (LDH) levels in 1st group of cholesterol-fed male hamsters at 3 mg/kg/day after 14 days of treatment; details: Mesocricetus auratus
Mesocricetus auratus = experiment: Effect of compound on gain in body weight in 4th group of cholesterol-fed male hamsters at 100 mg/kg/day after 14 days of treatment
Rattus norvegicus [2] = experiment: Effect of compound on liver weight in 3rd group of normal chow-fed male rats after a dose of 5 mg/kg/day; assay type: functional
Method in brief: (§1)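 Male Sprague–Dawley CD rats, 60–80 g, on chow with a reverse 12 h light/dark cycle. Given one oral gavage dose daily for 4 days, suspended in 1.3% Tween 80/0.25% CMC. Fasted overnight and sacrificed 24 h after the last dose for blood and liver. Serum liver enzymes read on a clinical analyzer. Six per group, mean ± SEM.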

Rattus norvegicus [3] = experiment: Effect of compound on thyroxine levels in 3rd group of normal chow-fed male rats after a dose of 5 mg/kg/day; assay type: functional, organism-based
Method in brief: (§2)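 Male Sprague–Dawley CD rats, 60–80 g, on standard chow with reverse 12 h light/dark cycle. One oral gavage dose daily for 4 days, suspended in 1.3% Tween 80 and 0.25% CMC. Fasted overnight; sacrificed 24 h after the last dose. Serum TC on clinical analyzer, lipoproteins by FPLC with cholesterol per fraction, T4 on analyzer. Mean ± SEM, six rats per group.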

Cricetinae gen. sp. [4] = experiment: Effect of compound on very low-density lipoprotein cholesterol levels in 1st group of cholesterol-fed male hamsters at 3 mg/kg/day after 14 days of treatment; details: Mesocricetus auratus
Rattus norvegicus [5] = experiment: Percent change in triglycerides in hypercholesterolemic rats at a dose of 100 mg/kg/day for 8 days; assay type: functional
Rattus norvegicus [6] = experiment: Effect of compound on alkaline phosphatase (ALKP) levels in 6th group of normal chow-fed male rats after a dose of 50 mg/kg/day; assay type: functional, organism-based
Method in brief: (§3)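 Male Sprague–Dawley CD rats (60–80 g) on standard chow under a reversed 12 h light/dark cycle. Compound was suspended in 1.3% Tween 80/0.25% CMC and given as a single daily oral gavage dose for 4 days. Rats were fasted overnight and killed 24 h after the last dose. Serum ALT, AST, ALKP and LDH were read on a clinical analyzer. Weight gain was start versus end weight. Mean ± SEM, n = 6.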

Cricetinae gen. sp. [7] = experiment: Effect of compound on triglycerides level in 3rd group of cholesterol-fed male hamsters at 30 mg/kg/day after 14 days of treatment; details: Mesocricetus auratus
Rattus norvegicus [8] = experiment: Effect of compound on serum apolipoprotein A1 concentration in chow-fed male rats at a dose of 0 mg/kg/day; assay type: functional, organism-based
Method in brief: (§4)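 Separate dose-response study in male Sprague–Dawley CD rats, 60–80 g, on chow. Oral gavage once daily for 4 days in 1.3% Tween 80 / 0.25% CMC; fasted overnight, bled 24 h after last dose. Apo-A1 by ELISA with rabbit anti-rat primary, alkaline phosphatase-conjugated anti-rabbit IgG and p-nitrophenyl phosphate substrate. HDL-C by FPLC fractionation. Mean ± SEM, six per group.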

Rattus norvegicus [9] = experiment: Effect of compound on low-density lipoprotein cholesterol levels in 6th group of normal chow-fed male rats after a dose of 50 mg/kg/day; assay type: functional, organism-based
Method in brief: as §2

Cricetinae gen. sp. [10] = experiment: Effect of compound on lactic dehydrogenase (LDH) levels in 2nd group of cholesterol-fed male hamsters at 10 mg/kg/day after 14 days of treatment; details: Mesocricetus auratus
Rattus norvegicus [11] = experiment: Effect of compound on high-density lipoprotein cholesterol levels in 2nd group of normal chow-fed male rats after a dose of 2 mg/kg/day; assay type: functional, organism-based
Rattus norvegicus [12] = experiment: Effect of compound on alanine aminotransferase (ALT) levels in 5th group of normal chow-fed male rats after a dose of 20 mg/kg/day; assay type: functional, organism-based
Method in brief: as §3

Rattus norvegicus [13] = experiment: Effect of compound on low-density lipoprotein cholesterol levels in 3rd group of normal chow-fed male rats after a dose of 5 mg/kg/day; assay type: functional, organism-based
Method in brief: as §2

Cricetinae gen. sp. [14] = experiment: Effect of compound on thyroxine levels in 4th group of cholesterol-fed male hamsters at 100 mg/kg/day after 14 days of treatment; details: Mesocricetus auratus
Rattus norvegicus [15] = experiment: Effect of compound on triglycerides level in 1st group of normal chow-fed male rats after a dose of 1 mg/kg/day; assay type: functional, organism-based
Method in brief: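 Male Sprague–Dawley CD rats (60–80 g) on Purina 5001 chow with a reverse 12 h light/dark cycle. Dosed once daily by oral gavage for 4 days, suspended in 1.3% Tween 80 / 0.25% CMC. Fasted overnight and bled 24 h after the last dose. Serum TC and glycerol-blanked TG measured enzymatically; VLDL-C by FPLC fractionation with cholesterol assay. n=6, mean ± SEM.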

Rattus norvegicus [16] = experiment: Effect of compound on lactic dehydrogenase (LDH) levels in 1st group of normal chow-fed male rats after a dose of 1 mg/kg/day; assay type: functional, organism-based
Method in brief: as §3

Rattus norvegicus [17] = experiment: Effect of compound on lactic dehydrogenase (LDH) levels in 5th group of normal chow-fed male rats after a dose of 20 mg/kg/day; assay type: functional, organism-based
Method in brief: as §1

Rattus norvegicus [18] = experiment: Effect of compound on lactic dehydrogenase (LDH) levels in 4th group of normal chow-fed male rats after a dose of 10 mg/kg/day; assay type: functional, organism-based
Method in brief: as §1

Cricetinae gen. sp. [19] = experiment: Effect of compound on low-density lipoprotein cholesterol levels in 2nd group of cholesterol-fed male hamsters at 10 mg/kg/day after 14 days of treatment; details: Mesocricetus auratus
[20] = Effect on serum lipids in 5th group of normal chow-fed male rats after a dose of 20 mg/kg/day was evaluated as ratio of total plasma cholesterol levels to high-density lipoprotein cholesterol levels; assay type: functional
Method in brief: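 Male Sprague–Dawley CD rats, 60–80 g, chow-fed, dosed by oral gavage daily for 4 days in 1.3% Tween 80/0.25% CMC. Fasted overnight, bled 24 h after the last dose. Serum total cholesterol by enzymatic reagent; HDL-C from cholesterol in FPLC fractions; TPC/HDL-C ratio calculated. Six per group, mean ± SEM.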

Rattus norvegicus [21] = experiment: Effect of compound on gain in body weight in 2nd group of normal chow-fed male rats after a dose of 2 mg/kg/day; assay type: functional
Method in brief: as §3

Rattus norvegicus [22] = experiment: Effect of compound on serum high-density lipoprotein cholesterol concentration in chow-fed male rats at a dose of 50 mg/kg/day; assay type: functional, organism-based
Method in brief: as §4

Cricetinae gen. sp. [23] = experiment: Effect of compound on alkaline phosphatase (ALKP) levels in 3rd group of cholesterol-fed male hamsters at 30 mg/kg/day after 14 days of treatment; details: Mesocricetus auratus
Cricetinae gen. sp. [24] = experiment: Effect of compound on low-density lipoprotein cholesterol levels in 1st group of cholesterol-fed male hamsters at 3 mg/kg/day after 14 days of treatment; details: Mesocricetus auratus
Rattus norvegicus [25] = experiment: Effect of compound on alanine aminotransferase (ALT) levels in 6th group of normal chow-fed male rats after a dose of 50 mg/kg/day; assay type: functional, organism-based
Method in brief: as §3

Cricetinae gen. sp. [26] = experiment: Effect of compound on very low-density lipoprotein cholesterol levels in 4th group of cholesterol-fed male hamsters at 100 mg/kg/day after 14 days of treatment; details: Mesocricetus auratus

Which results are given for `CCN1CC(=O)N(c2cc(Cl)ccc2C)C1=S`?
Level (Cricetinae gen. sp. [1]): 1230 U l-1; Body weight (Mesocricetus auratus): 9 g; Liver weight (Rattus norvegicus [2]): 7.2 g; Serum level (Rattus norvegicus [3]): 4.23 µg/dL; Serum level (Cricetinae gen. sp. [4]): 115 mg/dL; Change (Rattus norvegicus [5]): -19%; Level (Rattus norvegicus [6]): 330 U l-1; Serum level (Cricetinae gen. sp. [7]): 433 mg/dL; Serum level (Rattus norvegicus [8]): 63.2 mg/dL; Serum level (Rattus norvegicus [9]): 7.1 mg/dL; Level (Cricetinae gen. sp. [10]): 1310 U l-1; Serum level (Rattus norvegicus [11]): 41 mg/dL; Level (Rattus norvegicus [12]): 78 U l-1; Serum level (Rattus norvegicus [13]): 6 mg/dL; Serum level (Cricetinae gen. sp. [14]): 4.02 µg/dL; Serum level (Rattus norvegicus [15]): 18 mg/dL; Level (Rattus norvegicus [16]): 724 U l-1; Level (Rattus norvegicus [17]): 1140 U l-1; Level (Rattus norvegicus [18]): 553 U l-1; Serum level (Cricetinae gen. sp. [19]): 136 mg/dL; Ratio [20]: 1.44; Body weight (Rattus norvegicus [21]): 28.5 g; Serum level (Rattus norvegicus [22]): 87.3 mg/dL; Level (Cricetinae gen. sp. [23]): 136 U l-1; Serum level (Cricetinae gen. sp. [24]): 178 mg/dL; Level (Rattus norvegicus [25]): 62 U l-1; Serum level (Cricetinae gen. sp. [26]): 81 mg/dL
